Experimental data reported in ChEMBL document CHEMBL3227987, “A new nonsteroidal analgesic-antiinflammatory agent. Synthesis and activity of 4-ethoxy-2-methyl-5-morpholino-3(2H)-pyridazinone and related compounds” (J Med Chem, 1979).

How the values were obtained:
Mus musculus = experiment: Analgesic activity in sc dosed ddY mouse assessed as inhibition of acetic acid-induced abdominal stretching pretreated for 30 mins followed by acetic acid challenge measured for 5 to 20 mins; format: functional; conditions: Abdomen
In short: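 Compound suspended in 1% gum arabic, given sc to mice; 30 min later 0.6% acetic acid ip at 0.1 mL/10 g body weight. Mouse counted protected if no stretching from 5 to 20 min after acid; ED50 by Litchfield–Wilcoxon method.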

Rattus norvegicus [1] = experiment: Antiinflammatory activity in Wistar rat assessed as inhibition of carrageenan-induced paw edema at 100 mg/kg, po pretreated for 30 mins followed by carrageenan challenge measured after 3 hrs relative to control; format: functional
In short: (§1)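 Male Wistar rats (120-150 g), six per group, dosed orally with compound suspended in 1% gum arabic; 30 min later 0.1 mL 1% carrageenan injected sc into hind paw plantar surface. Edema measured at 3 h; percent inhibition calculated against carrageenan-only animals.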

Rattus norvegicus [2] = experiment: Antiinflammatory activity in Wistar rat assessed as inhibition of carrageenan-induced paw edema at 50 mg/kg, po pretreated for 30 mins followed by carrageenan challenge measured after 3 hrs relative to control; format: functional; in short: as §1
Rattus norvegicus [3] = experiment: Antiinflammatory activity in Wistar rat assessed as inhibition of carrageenan-induced paw edema at 25 mg/kg, po pretreated for 30 mins followed by carrageenan challenge measured after 3 hrs relative to control; format: functional; in short: as §1
[4] = Acute toxicity in ip dosed ddY mouse measured after 72 hrs; format: organism-based; conditions: in vivo

| SMILES | ED50 (Mus musculus) [mg/kg] | inhibition in vivo at 100 mg/kg (Rattus norvegicus [1]) [%] | inhibition in vivo at 50 mg/kg (Rattus norvegicus [2]) [%] | inhibition in vivo at 25 mg/kg (Rattus norvegicus [3]) [%] | LD50 at 72 h [4] [mg/kg] |
| --- | --- | --- | --- | --- | --- |
| CCOc1c(N2CCN(C)CC2)cnn(C)c1=O | 82 | 12.3 | 10.2 |  |  |
| C/C=C/n1ncc(N2CCOCC2)c(OCC)c1=O | > 100 | 3.1 |  |  |  |
| Cc1c(N(C)C)c(=O)n(-c2ccccc2)n1C [AMINOPYRINE] | 46 | 48.2 | 25 | 11 | 420 |
| O=c1cccn[nH]1 | > 100 | 6.3 |  |  |  |
| CCCNc1cnn(C)c(=O)c1OCC | 72 | 38 | 8 | 2 |  |
| CCOc1c(N2CCCC2)cnn(C)c1=O | > 100 | 23 | -2.3 |  |  |
| CCOc1c(N2CCOCC2)cnn(CC)c1=O | 95 | 58.4 | 25.4 | 8.3 | 380 |
| c1ccnnc1 [PYRIDAZINE] | > 100 | -2.4 |  |  |  |
| Cn1ncc(N2CCOCC2)c(Cl)c1=O | 35 | 38.9 | 32.2 | 15.2 | 75 |
| CCOc1c(N2CCCCC2)cnn(C)c1=O | 86 | 14.1 | -5.4 |  |  |
| Cn1ncc(O)c(Cl)c1=O | > 100 | -5.8 |  |  |  |
| CC(C)Oc1c(N2CCOCC2)cnn(C)c1=O | 86 | 7.2 |  |  |  |
| CCCCCOc1c(N2CCOCC2)cnn(C)c1=O | 29 | 20.7 | 2.4 |  | 420 |
| CCCCn1ncc(N2CCOCC2)c(OCC)c1=O | > 100 | 18.3 |  |  |  |
| CCOc1c(Nc2ccccc2)cnn(C)c1=O | 36 | 4.9 |  |  |  |
| CCCOc1c(N2CCOCC2)cnn(C)c1=O | 23 | 34.9 | 32.4 | 4.5 | 500 |
| CCCCOc1c(N2CCOCC2)cnn(C)c1=O | 41 | 28.8 | -2.8 |  | 440 |
| CCOc1c(N2CCOCC2)cn[nH]c1=O | > 100 | 9.2 |  |  |  |

| SMILES | ED50 (Mus musculus) [mg/kg] | inhibition in vivo at 100 mg/kg (Rattus norvegicus [1]) [%] | inhibition in vivo at 50 mg/kg (Rattus norvegicus [2]) [%] | inhibition in vivo at 25 mg/kg (Rattus norvegicus [3]) [%] | LD50 at 72 h [4] [mg/kg] |
| --- | --- | --- | --- | --- | --- |
| Cn1ncc(N2CCOCC2)c(O)c1=O | > 100 | 16.6 | 8.2 |  |  |
| CCCCC1C(=O)N(c2ccccc2)N(c2ccccc2)C1=O [PHENYLBUTAZONE] | > 100 | 40.6 | 35 | 18 | 420 |
| C=CCOc1c(N2CCOCC2)cnn(C)c1=O | 90 | 17.4 | 5.2 |  |  |
| Cn1ncc(Cl)c(Cl)c1=O | > 100 | 23.2 | -8.9 |  |  |
| C=CCn1ncc(N2CCOCC2)c(OCC)c1=O | 18 | 23.5 | 1.2 |  | 550 |
| CCOc1c(N(C)C)cnn(C)c1=O | 86 | 49.5 | 30.7 | 27.5 | 305 |
| CCCn1ncc(N2CCOCC2)c(OCC)c1=O | > 100 | 32.4 | 3.5 |  |  |
| CCOc1c(N2CCOCC2)cnn(C(C)C)c1=O | > 100 | 22.2 | 2.1 |  |  |
| CCOc1c(N(CC)CC)cnn(C)c1=O | 70 | 32.5 | 1.7 |  |  |
| CCOc1c(N2CCOCC2)cnn(C)c1=O [EMORFAZONE] | 41 | 55 | 38.8 | 20.2 | 700 |
| CCOc1c(NC)cnn(C)c1=O | 55 | 31.1 | 4.5 | -1.1 | 400 |
| CCOc1c(N2CCSCC2)cnn(C)c1=O | > 100 | 11.8 | 6.2 |  |  |
| Cn1ncccc1=O | 65 | 4.5 |  |  |  |
| COc1c(N2CCOCC2)cnn(C)c1=O | 72 | 43.4 | 23.2 | 11 | 600 |
| CCOc1ccnn(C)c1=O | > 100 | -12.2 |  |  |  |
| C=CCN(CC=C)c1cnn(C)c(=O)c1OCC | 82 | 12.9 | -5.2 |  |  |
| Cn1ncc(N2CCOCC2)cc1=O | > 100 | -5.6 |  |  |  |
